Experimental findings from ChEMBL document CHEMBL1156711, “Synthesis and cytotoxicity evaluation of some benzimidazole-4,7-diones as bioreductive anticancer agents” (Eur J Med Chem, 2008) are described below.

The test system of assay [1] is HT-29. Kind of assay: Cytotoxicity against human HT29 cells after 72 hrs by MTT assay. The class given is functional, cell-based. The conditions noted are these: HT-29, 72 h. The procedure, abridged: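 HT29 grown in DMEM with 10% FBS and 2 mM L-glutamine at 37 °C, 5% CO2. Seeded at 3000 cells/well and treated 24 h later; vehicle 0.1% DMSO in PBS. MTT 0.5 mg/mL for 3 h, DMSO solubilization, OD 550 nm, triplicates, corrected for MTT blank and normalized to untreated. IC50 by Chou–Talalay median-effect plot.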
In general terms: Tetrazolium dyes change colour on reduction, which living cells bring about.

In assay [2] the test system is HT-29. In words: Cytotoxicity against human HT29 cells after 72 hrs by MTT assay in presence of 2 uM dicoumarol. The class given is functional, cell-based. The note with it: HT-29, 72 h.

Where only a bound is given, the exact number is not on record here.

Usually IC50 stands for the concentration that inhibits the measured activity by half.

On to `CC1=C(C)C(=O)c2c(nc(CC(C)(C)[N+](=O)[O-])n2C)C1=O`, for which, in assay [1], the IC50 is over 100000 nM. Take `CO[C@@]12[C@H](COC(N)=O)C3=C(C(=O)C(C)=C(N)C3=O)N1C[C@@H]1N[C@@H]12` [MITOMYCIN]: the IC50 in assay [2] is 2100 nM; in assay [1] it was 900 nM.
